Results reported in the RNAGym collection of RNA variant scans (doi:10.1126/science.aae0568).
Variants at the floor of the assay were thinned out.

B1: tRNA (parent)
chain: GUUCCGUUGGCGUAAUGGUAACGCGUCUCCCUCCUAAGGAGAAGACUGCGGGUUCGAGUCCCGUACGGAACG

Variants of: B1
Assay: yeast fitness relative to wild type (ratio to wild type); higher = fitter; tRNA-Arg(CCU), competitive growth, 37 C, YPD
How it was run: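 Start and end populations of a pooled competition were compared by 100-nucleotide paired-end sequencing of gene amplicons. The Saccharomyces cerevisiae strains carried tRNA-Arg(CCU) gene variants at the native genomic locus, synthesised with a 3% per-site mutation rate at 69 sites, and competed in YPD at 37°C for 24 hours in six parallel replicates. Darwinian fitness relative to wild type was based on the change in genotype frequencies. Genotypes required ≥ 100 starting reads, and estimates < 0.5 were set to 0.5.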

C22U A40U U64A and C22U A42G A45C C55G U64G cannot be ordered by yeast fitness: at most 0.5 for the first, at most 0.5 for the second.

C22U A42G U53C C55G A70U and C22U A42G U54C C55G A70U cannot be ordered by yeast fitness: at most 0.5 for the first, at most 0.5 for the second.

Going from C22U A42U G51C to C22U A43C A70C, the yeast fitness falls from 0.647 to 0.643.

Going from C22U A43G to C22U A43U, the yeast fitness falls from 0.835 to 0.788.

Going from C22U A43U C55G to C22U A45C G50A G67C A69C, the yeast fitness falls from 0.595 to at most 0.5.

Going from C22U A45U G52C A57U to C22U A57C, the yeast fitness rises from at most 0.5 to 0.661.

Compared with C22U A57G, C22U A57U is lower in yeast fitness: 0.775 for the first, 0.617 for the second.

Going from C22U A65U A70U to C22U A69U, the yeast fitness rises from 0.628 to 0.799.

Compared with C22U A70G, C22U C24A A42U C49U C61U is lower in yeast fitness: 0.784 for the first, at most 0.5 for the second.

Compared with C22U C24A C27U, C22U C24A U28G is higher in yeast fitness: at most 0.5 for the first, 0.542 for the second.

C22U C24G C30G A40U and C22U C24G C49G G56A cannot be ordered by yeast fitness: at most 0.5 for the first, at most 0.5 for the second.

C22U C24G C55U and C22U C24G U35C G56C U64A cannot be ordered by yeast fitness: at most 0.5 for the first, at most 0.5 for the second.

Compared with C22U C24U A45G G56C, C22U C24U C33G is higher in yeast fitness: at most 0.5 for the first, 0.502 for the second.

C22U C24U C33U A40U and C22U C24U G58C A65C cannot be ordered by yeast fitness: at most 0.5 for the first, at most 0.5 for the second.

Going from C22U C24U U26A U47C to C22U C27A C46A, the yeast fitness rises from at most 0.5 to 0.66.

First: C22U C27A G58A
Second: C22U C27G
The yeast fitness of the first is lower: 0.568 for the first, 0.721 for the second.

Compared with C22U C27G A37G A42C, C22U C27G A69U is higher in yeast fitness: at most 0.5 for the first, 0.508 for the second.

Compared with C22U C27G U28G U32G A45G, C22U C27U is higher in yeast fitness: at most 0.5 for the first, 0.713 for the second.

First: C22U C27U A57U C61G
Second: C22U C27U A70C
The yeast fitness of the first is lower: 0.574 for the first, 0.599 for the second.

Going from C22U C27U C33G G44C A65U to C22U C27U C55A A57U C61G, the yeast fitness falls from 0.574 to at most 0.5.

C22U C27U U32A C66U G67C and C22U C29A A36G A45U cannot be ordered by yeast fitness: at most 0.5 for the first, at most 0.5 for the second.

Going from C22U C29A G68A A69C to C22U C29A U47C G68A A69C, the yeast fitness falls from 0.55 to at most 0.5.

First: C22U C29U
Second: C22U C29U G39A G41A
The yeast fitness of the first is higher: 0.821 for the first, at most 0.5 for the second.

C22U C29U G41A C55U C61A and C22U C30A A42C G58A cannot be ordered by yeast fitness: at most 0.5 for the first, at most 0.5 for the second.

Going from C22U C30A C49A C55A C62U C66U to C22U C30G A57U, the yeast fitness falls from 0.667 to at most 0.5.

C22U C30G G50A and C22U C30G G51C G56U cannot be ordered by yeast fitness: at most 0.5 for the first, at most 0.5 for the second.

C22U C30U A37G C66U and C22U C30U A37G G48C C55G cannot be ordered by yeast fitness: at most 0.5 for the first, at most 0.5 for the second.

Going from C22U C30U A40C C55A A65G to C22U C30U C33U A45C, the yeast fitness rises from at most 0.5 to 0.548.

C22U C30U C33U A45C A65C and C22U C30U C33U U47A G58A A65C cannot be ordered by yeast fitness: at most 0.5 for the first, at most 0.5 for the second.

First: C22U C30U U47A
Second: C22U C31A
The yeast fitness of the first is lower: at most 0.5 for the first, 0.762 for the second.

Compared with C22U C31A A37C U47C G67A, C22U C31G A43U is higher in yeast fitness: at most 0.5 for the first, 0.612 for the second.

C22U C31G A43U C60A and C22U C31G C49U A65G cannot be ordered by yeast fitness: at most 0.5 for the first, at most 0.5 for the second.

Going from C22U C31G C49U C66U G67A to C22U C31G G48C, the yeast fitness falls from 0.563 to at most 0.5.

First: C22U C31G G51A
Second: C22U C31G G67C
The yeast fitness of the first is lower: 0.563 for the first, 0.653 for the second.

Going from C22U C31U U47G to C22U C33G, the yeast fitness rises from at most 0.5 to 0.551.

Going from C22U C33G A65G to C22U C33U, the yeast fitness rises from at most 0.5 to 0.717.

First: C22U C33U C34A G38C G52A
Second: C22U C33U G51A
The yeast fitness of the first is higher: 0.601 for the first, at most 0.5 for the second.

First: C22U C33U G52A
Second: C22U C34A
The yeast fitness of the first is lower: 0.566 for the first, 0.641 for the second.

First: C22U C34G A36U
Second: C22U C34G A36U A65C
The yeast fitness of the first is lower: 0.519 for the first, 0.573 for the second.

Compared with C22U C34G G39A C66U, C22U C34U is higher in yeast fitness: at most 0.5 for the first, 0.665 for the second.

First: C22U C34U C62U A70C
Second: C22U C46A G67A
The yeast fitness of the first is lower: at most 0.5 for the first, 0.657 for the second.

First: C22U C46G A65G
Second: C22U C46G C49G
The yeast fitness of the first is lower: at most 0.5 for the first, 0.564 for the second.

Compared with C22U C46G C55A C66A, C22U C49G is higher in yeast fitness: 0.564 for the first, 0.87 for the second.

Going from C22U C49U U64A to C22U C55G, the yeast fitness rises from 0.53 to 0.578.

Going from C22U C55U to C22U C55U A65G, the yeast fitness falls from 0.686 to at most 0.5.

C22U C55U G67C and C22U C60G U64G cannot be ordered by yeast fitness: at most 0.5 for the first, at most 0.5 for the second.

Going from C22U C60U to C22U C60U A70U, the yeast fitness falls from 0.723 to 0.678.

Compared with C22U C61A C66U, C22U C62U A65C is higher in yeast fitness: at most 0.5 for the first, 0.691 for the second.

Compared with C22U C66U A69C, C22U G23A A70C is lower in yeast fitness: 0.593 for the first, at most 0.5 for the second.

C22U G23A G48A A65U and C22U G23A G56A cannot be ordered by yeast fitness: at most 0.5 for the first, at most 0.5 for the second.

Going from C22U G23C C55U C60G to C22U G25A, the yeast fitness rises from 0.54 to 0.849.

Going from C22U G25A A65U to C22U G25A C31A, the yeast fitness rises from 0.687 to 0.728.

C22U G25A C55U C66U and C22U G25A G50A A69U cannot be ordered by yeast fitness: at most 0.5 for the first, at most 0.5 for the second.

First: C22U G25A U32A A36C A70G
Second: C22U G25A U54C A65U
The yeast fitness of the first is lower: at most 0.5 for the first, 0.555 for the second.

Compared with C22U G25C, C22U G25C C31U is lower in yeast fitness: 0.697 for the first, 0.625 for the second.

Going from C22U G25C C33A to C22U G25C C33U A37U, the yeast fitness falls from 0.552 to at most 0.5.

Compared with C22U G25C C62U, C22U G25C U28C A36G G51A is lower in yeast fitness: 0.67 for the first, at most 0.5 for the second.

Going from C22U G25C U28C A36G G51A G67A to C22U G38A, the yeast fitness rises from at most 0.5 to 0.748.

Compared with C22U G38A G68A, C22U G38C A65U C66U is lower in yeast fitness: 0.584 for the first, 0.547 for the second.

C22U G38C G48A and C22U G39A C49G cannot be ordered by yeast fitness: at most 0.5 for the first, at most 0.5 for the second.

Going from C22U G39C G48C to C22U G41C, the yeast fitness rises from 0.516 to 0.698.

Going from C22U G44A C46G G51A C66G to C22U G44C, the yeast fitness rises from at most 0.5 to 0.812.

Going from C22U G44C G48A G51A to C22U G48A C55U, the yeast fitness rises from 0.57 to 0.599.

Compared with C22U G48C, C22U G50U G63A is lower in yeast fitness: 0.863 for the first, at most 0.5 for the second.

First: C22U G51C
Second: C22U G51C C61G A70C
The yeast fitness of the first is lower: 0.512 for the first, 0.514 for the second.

Going from C22U G52C U54C to C22U G56C, the yeast fitness rises from at most 0.5 to 0.608.

First: C22U G58C A65C
Second: C22U G58C A69G
The yeast fitness of the first is lower: at most 0.5 for the first, 0.602 for the second.

Compared with C22U G67C, C22U G68A is higher in yeast fitness: 0.822 for the first, 0.852 for the second.

Going from C22U G68C to C22U U26A C29U U54C C66U, the yeast fitness falls from 0.717 to at most 0.5.

Compared with C22U U26A C34A A37U G48C, C22U U26A U47C is lower in yeast fitness: 0.799 for the first, at most 0.5 for the second.

Going from C22U U26A U47C C62A to C22U U28A A37U G51C C66U, the yeast fitness rises from at most 0.5 to 0.606.

C22U U28A C29U G38A and C22U U28A C33G G58A C66U cannot be ordered by yeast fitness: at most 0.5 for the first, at most 0.5 for the second.

Going from C22U U28C C29G C33A C62U G63A U64A to C22U U28C C34U A40C U64A, the yeast fitness rises from at most 0.5 to 0.762.

C22U U28C C49A and C22U U32A C46G G52C cannot be ordered by yeast fitness: at most 0.5 for the first, at most 0.5 for the second.

C22U U32A C46G G52C C62U and C22U U32C A45U C46U A57U cannot be ordered by yeast fitness: at most 0.5 for the first, at most 0.5 for the second.

C22U U32C C61G A69C and C22U U32C G48C A57G G68C cannot be ordered by yeast fitness: at most 0.5 for the first, at most 0.5 for the second.

C22U U32C G51A C61G and C22U U32C G52A C61U cannot be ordered by yeast fitness: at most 0.5 for the first, at most 0.5 for the second.

Compared with C22U U32G C34U A40G, C22U U32G C34U A40G G58A C66U is lower in yeast fitness: 0.62 for the first, at most 0.5 for the second.

Going from C22U U32G C34U G38U A40G C55G A70U to C22U U35A, the yeast fitness rises from at most 0.5 to 0.553.

C22U U35A G67U and C22U U35C A36C cannot be ordered by yeast fitness: at most 0.5 for the first, at most 0.5 for the second.

C22U U35C A37C and C22U U35C C55A A65G C66U cannot be ordered by yeast fitness: at most 0.5 for the first, at most 0.5 for the second.

Going from C22U U47A G63A to C22U U53A, the yeast fitness rises from 0.503 to 0.673.

C22U U53C C61G G67A A69C and C22U U53C G68C cannot be ordered by yeast fitness: at most 0.5 for the first, at most 0.5 for the second.

Work on C22U U53G yielded a yeast fitness of at most 0.5.
